S1P1 ag pot = agonists and agonism potentiators of human S1P1 receptor; P21453; S1P1 CRE-bla cells, forskolin, beta-lactamase FRET, potentiator mode; S1P1 agonist co-added at EC20, 2 nM; 100% = saturating reference agonist, 0% = basal; activation, % at 9.5 µM; 56,000 tested, 0.57% active;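 active = activation above a cutoff set at the mean activation of all tested compounds plus 3 SD, cut at about 54% in these data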;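 also: forskolin at 4 µM as EC80 and the EC20 agonist is SEW2871; 100% = SEW2871 at its EC100 plus forskolin at EC80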
M1 ag = agonists of M1 muscarinic receptor | CHO-M1 cells, Fluo-4 calcium fluorescence, agonist mode; hits give high values | B-score at 10 µM | 64,000 tested, 3% active | AID 626;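 active = fluorescence rise, raw or as B-score row- and column-corrected plate score, outside the 99.7% band of its plate's samples, either direction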
D1 mod = allosterically modulates the human D1 dopamine receptor. HEK293 D1, CRE-luciferase, dopamine EC30 potentiation; actives deviate in either direction. B-score at 10 µM. 58,000 tested, 5.9% active. AID 641;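 active = luminescence count or its row- and column-corrected plate score outside the 99.7% band of the plate's sample wells, on either side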
M1 antag = antagonists of rat M1 muscarinic receptor. P08482. CHO-M1 cells, Fluo-4 calcium, ACh EC80 antagonist mode; hits give low values. B-score at 10 µM. 64,000 tested, 3.4% active. AID 628;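 active = calcium fluorescence response, raw or row-and-column corrected B-score, differing from the plate sample mean either way at a set confidence level, mostly lower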
Target sequence (P08482 whole entry, looked up): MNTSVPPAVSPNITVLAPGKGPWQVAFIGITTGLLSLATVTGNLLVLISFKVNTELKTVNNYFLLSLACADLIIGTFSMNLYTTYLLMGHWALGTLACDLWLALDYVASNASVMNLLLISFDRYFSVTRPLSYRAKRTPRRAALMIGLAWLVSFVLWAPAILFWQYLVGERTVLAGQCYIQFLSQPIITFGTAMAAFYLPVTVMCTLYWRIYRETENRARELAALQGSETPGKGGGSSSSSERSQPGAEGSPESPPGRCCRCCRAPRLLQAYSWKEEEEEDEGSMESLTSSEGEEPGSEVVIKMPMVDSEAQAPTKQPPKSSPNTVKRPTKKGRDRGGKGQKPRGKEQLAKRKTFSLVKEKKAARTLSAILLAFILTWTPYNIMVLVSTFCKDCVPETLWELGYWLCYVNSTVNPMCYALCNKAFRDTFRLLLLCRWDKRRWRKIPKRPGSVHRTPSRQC
S1P3 agonist = activates the human S1P3 receptor. S1P3 NFAT-BLA reporter cells, agonism, FRET ratio; relative to 1 µM S1P, basal subtracted. activation, % at 4.5 µM. 60,000 tested, 0.1% active. AID 373;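 active = activation above the screen-wide mean plus 3 SD, cut at about 4.5% in these data, passing the limit was not always enough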
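Assay system: stable CHO line with human S1P3, Gα16, NFAT-BLA reporter; Detection: FRET β-lactamase substrate fluorescence, excitation 405 nm, 460/535 nm emission ratio, background-subtracted; Read-out: percent activation versus median 1 µM S1P response, basal-subtracted, per plate; Incubation: cells plated overnight, compound 4 h 37 °C, substrate 2 h RT.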
* marks the source's active call; other numbers are inactive results; . = no result given. Sampled rows, rich in hits. Any-hit rate of the full collection: about 11%.

SMILES	S1P1 ag pot	M1 ag	D1 mod	M1 antag	S1P3 agonist
Fc1ccc(OCc2nn3cnnc3s2)cc1	-3	.	-4*	.	0
Cn1c(CN2CCCC2)nc2cc(NC(=O)Nc3ccccc3)ccc21	9	0.22	-2.5	-1.6	-1
O=C(O)C1CCCN1C(=O)Oc1ccccc1 (stereo not given)	-10	-0.81	-2.6*	0.074	0
Cc1noc(C)c1CSc1ccc2ccccc2n1	18	-0.39	0.053	1.3	-1
Cc1cc(C)c(C#N)c(SCC(=O)N2CCN(Cc3ccccc3)CC2)n1	-3	0.076	0.17	0.059	-2
COc1ccc(/C(O)=C2/C(=O)C(=O)N(CCCN(C)C)C2c2ccco2)cc1Cl (stereo not given)	4	35*	0.24	-0.73	-4
CCOC(=O)c1cnc(-n2nc(C)cc2C)nc1NC1CCCCC1	110*	0.19	2.6	-1.1	-2
COC(=O)C1CCN(C(=O)c2ccccc2Oc2ccccc2)CC1	-28	0.58	3.5	0.09	-1
Cc1c(C(=O)Nc2ccncc2)sc2nc(-c3ccccc3)cn12	49	2.6	-4.5*	0.32	-1
O=c1cc(-c2ccccc2)[nH]c2nc3ccccc3n12	12	0.45	-6.5*	0.3	1
O=C(O)c1cccc(COc2ccccc2Cl)c1	.	-1.1	-5.3*	0.59	.
Cc1ccc(-n2ncc3c(N4CCCC4)ncnc32)c(C)c1	-11	0.18	.	-0.18	-3
CCCC(c1nnnn1Cc1ccco1)N1CCN(C(=O)c2ccco2)CC1 (stereo not given)	-29	-0.11	-0.62	0.15*	0
CCCN1CCN(c2ncnc3c2nnn3Cc2ccccc2)CC1	2	-2e-05	0.21	-0.84	-1
Cc1c(N=Cc2c(O)n(Cc3ccco3)c(=O)c3ccccc23)c(=O)n(-c2ccccc2)n1C	-15	-0.027	0.74	-2.8*	0
CCOCc1nnc(NC(=O)c2cccs2)s1	.	0.95	-0.22	2.1*	-1
CCOC(=O)c1ccc(NC(=O)C(CC)(CC)C(=O)OCC)cc1	11	-0.057	0.44	-0.76	0
COc1cc2c(cc1OC)C(C(=O)NCCN1CCOCC1)C1c3ccccc3CCN1C2=O (stereo not given)	-15	0.72	-0.15	-1.1	-1
CN=c1scc(C)n1/N=C/c1ccc2c(c1)OCO2	-13	0.8	-3.2*	-0.11	0
NC(=O)c1nsc(C(=O)N(CC(=O)NCc2ccc3c(c2)OCO3)C2CCCC2)c1N	14	1.4	0.057	-1	-2
CCOC(=O)CCC(=O)N1CCNC(=O)C1	.	0.72	.	2.2*	.
O=C(CCCc1c[nH]c2ccccc12)N1CCN(S(=O)(=O)c2cccs2)CC1	15	-0.46	0.6	-0.27	-1
O=C(/C=C/Nc1ccc(F)cc1)c1ccco1	13	2.1	-7.3*	0.52	0
c1ccc(CSc2nnc(-c3c[nH]c4ccccc34)o2)cc1	98*	-0.022	0.68	0.069	-1
CCN1C(=O)c2ccccc2S(=O)(=O)c2ccc(C(=O)NCc3cccnc3)cc21	-19	-0.59	-0.14	0.24	0
SMILES	S1P1 ag pot	M1 ag	D1 mod	M1 antag	S1P3 agonist
Cn1cc(SCC(=O)Nc2nc3ccccc3s2)c2ccccc21	.	-1.4	.	-1.3	.
CCc1cccc(NC2c3ccccc3C(=O)N2c2cccnc2)c1 (stereo not given)	-12	0.081	0.76	-0.05	-2
C#CC(C)(CC)NC(=O)Cn1nnc(-c2ccc(S(C)(=O)=O)cc2)n1 (stereo not given)	2	-1.2	0.023	-0.32	0
O=S(=O)(Nc1cccc2ccccc12)N1CCCC1	15	0.25	-0.28	-1.2	-1
CC(C)N(CCc1ccncc1)C(=O)Nc1ccc(Cl)c(Cl)c1	-6	0.015	-0.016	-1.5	0
COc1ccc(/C(O)=C2/C(=O)C(=O)N(CCN(C)C)C2c2ccccc2)cc1Cl (stereo not given)	22	-0.8	.	1*	-1
CC(C)Cn1c(N)c(C(=O)CSc2ccc3c(c2)OCCO3)c(=O)n(C)c1=O	104*	3.9	-0.049	-0.035	-2
O=C1c2ccccc2N2C(=O)c3ccccc3C2N1O (stereo not given)	-19	-1.7	.	-0.3	-1
CCN1CCN(Cc2coc3ccc(C)cc3c2=O)CC1	-9	0.012	-0.13	-0.26	-2
c1ccc(Cc2nn3c(Cn4nnc5ccccc54)nnc3s2)cc1	10	-0.037	2.3	0.58	0
CCn1c2ccccc2c2nnc(SCc3cc(=O)n4ccsc4n3)nc21	.	-0.54	12*	0.16	.
CCCn1nc(NC(=O)c2cccs2)c2cc3cc(OC)ccc3nc21	-4	3.6*	0.18	-1.4	1
CCCCCOc1ccc(C(=O)NCC(=O)NCC(=O)OCC)cc1	-3	-1.3	0.00052	-0.28	-2
Cc1cccc(C)c1OCCCCc1c(C)n[nH]c1C	37	0.14	-0.55	-0.85	-1
Cc1ccc(S(=O)(=O)N(c2ccccc2)C2CCS(=O)(=O)C2)cc1 (stereo not given)	9	0.19	-0.1	0.053	0
COCCn1c(C)cc(C(=O)COC(=O)c2n[nH]c3ccccc23)c1C	38	-2	-8.4*	-0.11	1
c1ccc(-c2noc(-c3ccc4ccccc4c3)n2)cc1	13	-0.073	-7*	0.32	-1
CCOC(=O)C1CCN(Cc2ccc(C(=O)OC)cc2)CC1	.	41*	-0.64	-5.6*	-1
O=C(/C=C\Nc1ccccn1)c1ccccc1	-11	0.069	-6.9*	-0.49	0
O=C(NCCOc1ccccc1)c1ccc2c(c1)OCO2	-2	0.00083	-7.5*	-0.21	-1
O=C(CSc1nnnn1-c1cccc2c1CCCC2)N1CCOCC1	.	-0.11	.	2.7*	.
CC1=C(C(N)=O)C(c2ccncc2)n2nc(-c3ccccc3Cl)nc2N1 (stereo not given)	-4	0.9	0.69	0.53	0
COc1ccccc1NC(=O)c1ccc(NS(=O)(=O)c2c(C)noc2C)cc1	-7	0.33	0.036	-0.39	0
O=S(NCc1ccco1)C12CC3CC(CC(C3)C1)C2 (stereo not given)	.	-0.2	-0.54	0.024	.
O=C(O)C1Nc2c(C(=O)N3CCOCC3)cccc2C2C=CCC12 (stereo not given)	-15	-0.24	2.3	1.8*	-1
CCOC(=O)c1oc2c(CN3CCN(C)CC3)c(O)ccc2c(=O)c1-c1ccccc1OC	-29	0.87	1.7	0.81*	0
COCCSc1ccccc1C(=O)NCc1ccco1	-20	0.52	-0.31	1.2	0
CCOC(=O)COc1ccc2cc(C(=O)OCC)c(=O)oc2c1	-10	-0.32	0.33	0.12	0
Cc1cc2nc(-c3ccc(SCC(=O)N4CCOCC4)nc3)[nH]c2cc1C	.	12*	-2.6	-0.58	.
